Measurements as given in PubChem BioAssay AID652046 (Broad Institute, 2013).
Results filed as inconclusive are left out. The source made the active and inactive calls.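 How the source made its calls: active means fitted curve falls past -35% activity change at a concentration no higher than twice the top tested dose; inconclusive means no clear call, values can overlap the other calls; inactive means the rest, including activity in the opposite direction.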

Test system: not listed separately
Test: IL-1beta-stimulated NF-kB eGFP reporter inhibition, dose response, selectivity assay for EBV LMP1 NF-kB inhibitor project, cell-based, dsRed control, flow cytometry, dry powder (AID 652046)
Conditions: IL-1beta-stimulated NF-kB eGFP reporter/dsRed, flow cytometry, 16 h; at 18 µM (top of the series)
Outline: (§1)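 Detection: flow cytometry, scatter-gated live cells / System: HEK293 NF-κB eGFP reporter cells with dsRed / Times: 16 h compound exposure, 37 °C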

| SMILES | activity change, negative = inhibition |
| --- | --- |
| Cc1cc(C(=O)Nc2ccc3c(c2)C(=O)N(C)[C@@H]2CC[C@H](CC(=O)NCc4ccc(-c5ccccc5)cc4)O[C@H]2CO3)no1 | -15.2% (inactive) |

Same assay, conditions: IL-1beta-stimulated NF-kB eGFP reporter/dsRed, flow cytometry, 16 h; at 19.5 µM (top of the series)

| SMILES | activity change, negative = inhibition |
| --- | --- |
| CCCNC(=O)C[C@H]1CC[C@@H]2[C@H](COc3ccc(NC(=O)c4cc(C)on4)cc3C(=O)N2C)O1 | 2% (inactive) |
| COCCNC(=O)C[C@@H]1C[C@H]2c3cc(N(C)C)ccc3O[C@H]2[C@H](CO)O1 | -7.46% (inactive) |
| CN(C)c1ccc2c(c1)[C@@H]1C[C@@H](CC(=O)NCc3ccc4c(c3)OCO4)O[C@@H](CO)[C@@H]1O2 | -8.36% (inactive) |
| CN(C)c1ccc2c(c1)[C@@H]1C[C@@H](CC(=O)NCCc3ccccc3)O[C@@H](CO)[C@@H]1O2 | -4.63% (inactive) |
| COc1ccccc1CNC(=O)C[C@@H]1C[C@H]2c3cc(N(C)C)ccc3O[C@H]2[C@H](CO)O1 | 2.93% (inactive) |
| CCNC(=O)C[C@H]1CC[C@@H]2[C@H](COc3ccc(NC(=O)c4cc(C)on4)cc3C(=O)N2C)O1 | 0.718% (inactive) |
| CNC(=O)C[C@H]1CC[C@@H]2[C@H](COc3ccc(NC(=O)c4cc(C)on4)cc3C(=O)N2C)O1 | -2.16% (inactive) |
| COCCNC(=O)C[C@H]1CC[C@@H]2[C@H](COc3ccc(NC(=O)c4cc(C)on4)cc3C(=O)N2C)O1 | 1.68% (inactive) |
| O=C(C[C@@H]1C[C@H]2c3cc(NS(=O)(=O)c4ccc(F)cc4)ccc3O[C@H]2[C@H](CO)O1)NCc1ccc(Oc2ccccc2)cc1 | 6.68% (inactive) |
| CN1C(=O)c2cc(NS(C)(=O)=O)ccc2OC[C@@H]2O[C@@H](CC(=O)NCc3ccc(-c4ccccc4)cc3)CC[C@H]21 | 10.3% (inactive) |
| CN(C)c1ccc2c(c1)[C@@H]1C[C@@H](CC(=O)N3CCc4ccccc4C3)O[C@@H](CO)[C@@H]1O2 | 4.65% (inactive) |
| CN(C)c1ccc2c(c1)[C@@H]1C[C@@H](CC(=O)NCC3CC3)O[C@@H](CO)[C@@H]1O2 | -1.79% (inactive) |
| CN(C)c1ccc2c(c1)[C@@H]1C[C@@H](CC(=O)NCc3ccc(Oc4ccccc4)cc3)O[C@@H](CO)[C@@H]1O2 | 4.75% (inactive) |

Same assay, conditions: IL-1beta-stimulated NF-kB eGFP reporter/dsRed, flow cytometry, 16 h; at 21 µM (top of the series)

| SMILES | activity change, negative = inhibition |
| --- | --- |
| Cc1cc(C(=O)Nc2ccc3c(c2)C(=O)N(C)[C@@H]2CC[C@H](CC(=O)NCc4ccc(-c5ccccc5)cc4)O[C@@H]2CO3)no1 | 4.6% (inactive) |
| Cc1cc(C(=O)Nc2ccc3c(c2)C(=O)N(C)[C@@H]2CC[C@H](CC(=O)N[C@@H](C)c4ccccc4)O[C@H]2CO3)no1 | 5.36% (inactive) |

Test system: IL-1beta-stimulated NF-kB eGFP reporter/dsRed, flow cytometry, 16 h
Test: as above
Conditions: not given
Outline: as §1

| SMILES | AC35 |
| --- | --- |
| Nc1ccn([C@@H]2O[C@H](CO)[C@@H](O)C2O)c(=O)n1 (stereo partly drawn) | 19.1 µM |
| CN(C)c1ccc2c(c1)[C@@H]1C[C@@H](CC(=O)N3CCOCC3)O[C@@H](CO)[C@@H]1O2 | 2.09 µM |
| COc1ccccc1[C@]1(C)ON(c2ccccc2C(F)(F)F)C1=O | 10.7 µM |
| Cc1cc(C(=O)Nc2ccc3c(c2)C(=O)N(C)[C@@H]2CC[C@H](CC(=O)NC4CCCC4)O[C@H]2CO3)no1 | 9.72 µM |
| CN(C)c1ccc2c(c1)[C@@H]1C[C@@H](CC(=O)NCc3cc(F)ccc3F)O[C@@H](CO)[C@@H]1O2 | 2.23 µM |
| Cc1cc(C(=O)Nc2ccc3c(c2)C(=O)N(C)[C@@H]2CC[C@H](CC(=O)N[C@H](C)c4ccccc4)O[C@H]2CO3)no1 | 15.9 µM |
| O=C(Nc1ccc(C(F)(F)F)cc1)Nc1ccc2c(c1)[C@H]1C[C@@H](CC(=O)N3CCc4ccccc4C3)O[C@@H](CO)[C@H]1O2 | 12.7 µM |
| CN(C)c1ccc2c(c1)[C@@H]1C[C@@H](CC(=O)NCc3ccccc3F)O[C@@H](CO)[C@@H]1O2 | 20.8 µM |
| O=C(C[C@@H]1C[C@H]2c3cc(NC(=O)NC4CCCC4)ccc3O[C@H]2[C@H](CO)O1)NCc1ccc(Oc2ccccc2)cc1 | 17.1 µM |
| CN1C(=O)c2cc(NC(=O)Nc3ccccc3F)ccc2OC[C@@H]2O[C@@H](CC(=O)NCc3ccc(-c4ccccc4)cc3)CC[C@H]21 | 0.14 µM |
| O=C(C[C@@H]1C[C@H]2c3cc(NC(=O)Nc4ccccc4F)ccc3O[C@H]2[C@H](CO)O1)NCc1ccc(Oc2ccccc2)cc1 | 16.3 µM |
| CS(=O)(=O)Nc1ccc2c(c1)[C@@H]1C[C@@H](CC(=O)NCc3ccc(Oc4ccccc4)cc3)O[C@@H](CO)[C@@H]1O2 | 0.664 µM |
